Test results from ChEMBL document CHEMBL3596131, “Discovery of a novel trans-1,4-dioxycyclohexane GPR119 agonist series” (Bioorg Med Chem Lett, 2015).
Calls of active or inactive are those of the source. The calls are words filed in the database; no cut-off is given here.

How the values were obtained:
[1] = Half life in rat liver microsomes; assay type: ADME
Cytochrome P450 1A2 = target: T1, Cytochrome P450 1A2 (Homo sapiens, UniProt P05177); assay: Inhibition of CYP1A2 in human liver microsomes; assay type: ADME
T1 sequence (P05177 whole entry): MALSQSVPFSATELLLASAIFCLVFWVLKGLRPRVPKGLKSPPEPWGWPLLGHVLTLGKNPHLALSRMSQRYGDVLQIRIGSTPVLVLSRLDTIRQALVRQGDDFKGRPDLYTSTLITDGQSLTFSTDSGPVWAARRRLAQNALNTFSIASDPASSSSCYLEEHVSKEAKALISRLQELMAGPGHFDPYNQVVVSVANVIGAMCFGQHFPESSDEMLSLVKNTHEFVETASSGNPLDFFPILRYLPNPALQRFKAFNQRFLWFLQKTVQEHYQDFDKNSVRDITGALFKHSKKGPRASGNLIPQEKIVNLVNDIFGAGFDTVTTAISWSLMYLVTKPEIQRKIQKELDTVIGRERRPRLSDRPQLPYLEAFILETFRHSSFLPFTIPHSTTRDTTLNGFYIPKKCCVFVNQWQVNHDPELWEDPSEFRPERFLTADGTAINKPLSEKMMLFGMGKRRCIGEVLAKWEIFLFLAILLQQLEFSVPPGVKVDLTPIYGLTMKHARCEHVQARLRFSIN

Cytochrome P450 2C19 = Cytochrome P450 2C19 (Homo sapiens, UniProt P33261); assay: Inhibition of CYP2C19 in human liver microsomes; assay type: ADME
[2] = Agonist activity at monkey GPR119 by HTRF cAMP assay; design: species or system Macaca mulatta
Uncharacterized protein = target: T2, Uncharacterized protein (Canis lupus familiaris, UniProt A0A8C0THM6); assay: Agonist activity at canine GPR119 by HTRF cAMP assay
T2 sequence (A0A8C0THM6 whole entry): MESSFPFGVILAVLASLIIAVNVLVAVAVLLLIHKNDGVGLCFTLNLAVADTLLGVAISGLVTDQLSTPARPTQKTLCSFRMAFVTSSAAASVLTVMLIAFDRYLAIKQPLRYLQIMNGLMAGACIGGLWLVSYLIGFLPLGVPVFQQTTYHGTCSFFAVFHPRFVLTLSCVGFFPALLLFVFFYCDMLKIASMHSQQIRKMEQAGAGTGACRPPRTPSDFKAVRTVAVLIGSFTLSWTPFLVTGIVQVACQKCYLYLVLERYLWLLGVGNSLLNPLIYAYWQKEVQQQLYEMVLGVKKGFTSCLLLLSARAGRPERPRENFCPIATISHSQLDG

[3] = target: T3, Glucose-dependent insulinotropic receptor (Homo sapiens) (UniProt Q8TDV5); assay: Agonist activity at human GPR119 by HTRF cAMP assay relative to AR231453; assay type: functional
T3 sequence (whole entry): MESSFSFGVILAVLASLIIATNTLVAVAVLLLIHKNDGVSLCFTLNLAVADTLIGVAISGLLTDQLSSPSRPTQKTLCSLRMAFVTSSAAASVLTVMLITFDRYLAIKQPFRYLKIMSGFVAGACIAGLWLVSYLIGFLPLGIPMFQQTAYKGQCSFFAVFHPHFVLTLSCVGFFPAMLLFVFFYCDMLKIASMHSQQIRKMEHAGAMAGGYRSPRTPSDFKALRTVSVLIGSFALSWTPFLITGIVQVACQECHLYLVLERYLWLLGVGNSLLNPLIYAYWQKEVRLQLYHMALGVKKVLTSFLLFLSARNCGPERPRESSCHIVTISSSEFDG

[4] = target: T4, Uncharacterized protein (Canis lupus familiaris) (UniProt A0A8C0THM6); assay: Agonist activity at canine GPR119 by HTRF cAMP assay relative to AR231453
T4 sequence (whole entry): T2 sequence (A0A8C0THM6 whole entry)

Rattus norvegicus [5] = assay: Antidiabetic activity in Zucker diabetic fatty rat assessed as fed glucose lowering effect at 1 to 10 mg/kg, qd administered over 4 weeks measured after 2 weeks of treatment; assay type: functional, organism-based
Summary of the method: (§1)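 Chronic study in ZDF rats: once-daily dosing at 1, 3 or 10 mg/kg for 4 weeks, vehicle 0.5% methylcellulose; fed glucose and body weight tracked at dosing times, HbA1c measured on day 28 relative to vehicle.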

[6] = Half life in human hepatocytes; assay type: ADME, cell-based, Hepatocyte
[7] = Plasma protein binding in rat; assay type: ADME, cell-free; settings: read-out: PPB (converted)
[8] = Volume of distribution at steady state in Sprague-Dawley rat at 2 mg/kg, iv and po; assay type: ADME, organism-based; settings: in vivo, read-out: Vdss
Summary of the method: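 Male Sprague-Dawley rats received 2 mg/kg intravenously or 2 mg/kg orally in 20% hydroxypropyl-β-cyclodextrin. Steady-state volume of distribution was taken from the plasma pharmacokinetic profile and reported in L/kg.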

[9] = target: T5, Glucose-dependent insulinotropic receptor (Rattus norvegicus) (UniProt Q7TQN8); assay: Agonist activity at rat GPR119 by HTRF cAMP assay relative to AR231453; assay type: functional
T5 sequence (whole entry): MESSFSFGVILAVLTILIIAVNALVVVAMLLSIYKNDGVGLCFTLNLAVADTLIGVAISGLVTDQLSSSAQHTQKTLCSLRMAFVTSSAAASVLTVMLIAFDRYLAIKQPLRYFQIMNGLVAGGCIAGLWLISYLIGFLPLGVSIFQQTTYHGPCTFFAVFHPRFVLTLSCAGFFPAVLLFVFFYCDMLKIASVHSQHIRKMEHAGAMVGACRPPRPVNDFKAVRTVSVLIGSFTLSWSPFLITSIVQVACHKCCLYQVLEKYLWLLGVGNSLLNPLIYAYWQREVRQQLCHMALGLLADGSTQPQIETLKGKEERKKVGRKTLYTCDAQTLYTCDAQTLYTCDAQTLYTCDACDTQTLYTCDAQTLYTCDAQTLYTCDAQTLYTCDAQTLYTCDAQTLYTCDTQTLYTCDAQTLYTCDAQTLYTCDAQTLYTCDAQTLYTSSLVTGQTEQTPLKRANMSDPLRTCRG

Rattus norvegicus [10] = assay: Antidiabetic activity in Zucker diabetic fatty rat assessed as decrease in HbA1C level at 3 mg/kg, qd administered over 4 weeks measured on day 28 post last dose relative to vehicle-treated control; assay type: functional; design: scale not given: the % may be the effect or the level left; summary of the method: as §1
[11] = Ratio of drug level in brain to plasma in Sprague-Dawley rat at 2 mg/kg, po measured at 2 hrs; assay type: ADME, organism-based; settings: read-out: BPR
Summary of the method: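 Abbreviated CNS study in male SD rats given 2 mg/kg orally in 20% hp-β-CD; brain (ng/g) and plasma (ng/mL) levels sampled at 2 h post-dose, brain/plasma ratio calculated.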

[12] = Clearance in Sprague-Dawley rat at 2 mg/kg, iv and po; assay type: ADME, organism-based; settings: in vivo
Summary of the method: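 Male Sprague-Dawley rats; 2 mg/kg IV and 2 mg/kg PO in 20% hp-β-CD; clearance, Vss, terminal t1/2, Cmax, AUClast and oral bioavailability derived.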

Sequence of Cytochrome P450 2C19 (P33261 whole entry): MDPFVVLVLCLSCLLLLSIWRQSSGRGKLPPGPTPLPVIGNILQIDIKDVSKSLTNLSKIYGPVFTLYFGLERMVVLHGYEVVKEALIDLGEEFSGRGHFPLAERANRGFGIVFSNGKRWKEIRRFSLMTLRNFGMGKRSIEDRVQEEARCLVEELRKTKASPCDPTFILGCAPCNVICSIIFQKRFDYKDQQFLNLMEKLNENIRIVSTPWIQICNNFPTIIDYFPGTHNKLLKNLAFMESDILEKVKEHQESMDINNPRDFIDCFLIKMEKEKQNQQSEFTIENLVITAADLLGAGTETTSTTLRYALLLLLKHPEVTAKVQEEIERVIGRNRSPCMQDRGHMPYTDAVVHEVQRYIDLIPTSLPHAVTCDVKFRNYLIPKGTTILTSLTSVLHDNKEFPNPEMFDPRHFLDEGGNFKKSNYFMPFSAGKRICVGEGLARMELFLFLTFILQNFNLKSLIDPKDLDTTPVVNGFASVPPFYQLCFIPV

SMILES: C[C@@H](OC(=O)N1CCC(O[C@H]2CC[C@H](Oc3cnc(S(C)(=O)=O)cn3)CC2)CC1)C(F)(F)F
- half-life [1]: > 1 h
- INH (Cytochrome P450 1A2): > 50 µM
- INH (Cytochrome P450 2C19): 23.4 µM
- EC50 [2]: 3.4 nM
- EC50 (Uncharacterized protein): 6.1 nM
- Emax [3]: 106%
- Emax [4]: 144%
- Activity (Rattus norvegicus [5]): Active
- half-life [6]: > 2 h
- fraction unbound [7]: 0.04
- Vd [8]: 2.94 L/kg
- Emax [9]: 120%
- Activity (Rattus norvegicus [10]): 1.85%
- Kp at 2 h [11]: 0.98
- clearance [12]: 6.67 mL/min/kg
